NS3 helicase inh: inhibitors of HCV NS3 helicase, primary screen, biochemical, Cy5 molecular beacon fluorescence | inhibition, % at 10.9 µM | 290,000 tested, 0.56% active | NS3 helicase DNA unwinding | Hepatitis C virus NS3 helicase;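 active = inhibition above the mean of all tested compounds plus 3 SD, set per campaign, cut at about 35% in these data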
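Material: hepatitis C virus NS3 helicase domain fragment enzyme; measured by: Cy5 fluorescence, 0 and 60 min reads; control set: DMSO and thioflavine S; incubation: 60 min unwinding reaction at 25 °C after ATP addition; read-out basis: % inhibition from 60/0 min fluorescence ratio, DMSO 0%, thioflavine S 100%; repeats: singlicate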
DNA FID counter: compounds displacing fluorescent DNA intercalator, primary screen, artefact control for HCV NS3 helicase inhibitor project, biochemical, FID fluorescence. 290,000 tested, 0.17% active. inhibition, % at 7.9 µM. DNA fluorescent intercalator displacement. AID 1845, 2009; in the data active = inhibition above about 37%;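 note: higher means more ethidium bromide displaced from hairpin DNA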
HIF activator: HIF pathway transcriptional activators, primary screen, cell-based, U2OS HRE-luciferase, luminescence | 300,000 tested, 0.32% active | U2OS HRE-luciferase reporter; normalized: DMSO 0%, desferrioxamine 100% | AID 1910, 2009 | activation, % at 7.5 µM (by protocol);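 active = mean activation of at least 10% of the iron chelator positive control signal, with at least half of replicates also reaching 10%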
PP1 inh: PP1-alpha phosphatase inhibitors, primary screen, counter-screen for PP5 inhibitor project, biochemical, fluorescence, OMFP substrate, single point. Serine/threonine-protein phosphatase PP1-alpha catalytic subunit (Homo sapiens), P62136. purified PP1alpha. inhibition, % at 6.7 µM. 320,000 tested, 0.9% active. AID 2235, 2010;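 active = inhibition above the mean inhibition of all tested compounds plus 3 SD, computed separately for each screening campaign, cut at about 15% in these data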
PP5 primary: PP5 phosphatase inhibitors, primary screen, biochemical, fluorescence; Serine/threonine-protein phosphatase 5 (Homo sapiens), P53041; purified PP5c, OMFP substrate fluorescence; inhibition, % at 6.7 µM; 320,000 tested, 0.18% active; AID 1987, 2009;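 active = inhibition above the campaign's mean inhibition across all tested compounds plus 3 SD, cut at about 9.5% in these data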
Target sequence (P53041 whole entry, looked up): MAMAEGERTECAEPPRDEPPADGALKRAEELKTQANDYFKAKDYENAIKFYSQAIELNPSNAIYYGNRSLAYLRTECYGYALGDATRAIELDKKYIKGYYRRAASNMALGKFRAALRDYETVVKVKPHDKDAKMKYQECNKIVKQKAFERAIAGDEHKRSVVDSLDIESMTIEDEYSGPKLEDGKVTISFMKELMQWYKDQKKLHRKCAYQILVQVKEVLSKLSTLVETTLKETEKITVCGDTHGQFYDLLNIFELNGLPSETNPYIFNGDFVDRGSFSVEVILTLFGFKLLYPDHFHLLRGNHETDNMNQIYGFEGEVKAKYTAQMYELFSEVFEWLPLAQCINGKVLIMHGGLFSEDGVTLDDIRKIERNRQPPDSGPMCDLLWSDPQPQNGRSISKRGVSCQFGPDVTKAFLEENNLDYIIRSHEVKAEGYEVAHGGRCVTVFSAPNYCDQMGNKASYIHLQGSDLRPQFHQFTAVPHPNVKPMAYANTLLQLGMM
PP5 inh confirm: PP5 phosphatase inhibitors, confirmation, biochemical, fluorescence, human. inhibition, % at 6.7 µM. Purified PP5, fluorogenic phosphatase substrate. 460 tested, 22% active. shares compounds with PP5 primary; in the data active = inhibition above about 9.5%
PP1 counter 3x: PP1 phosphatase inhibitors, counter-screen for PP5 inhibitor project, biochemical, fluorescence, triplicate | shares compounds with PP5 primary | 460 tested, 4% active | inhibition, % at 6.7 µM | AID 2355, 2010 | PP1 enzyme, fluorescent phosphatase substrate; in the data active = inhibition above about 16%
PP1 confirm: PP1 phosphatase inhibitors, confirmation, biochemical, fluorescence, OMFP substrate, triplicate; 1,900 tested, 52% active; shares compounds with PP1 inh; purified PP1alpha; inhibition, % at 6.7 µM;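 active = mean PP1 inhibition above a set limit taken from the earlier primary screen, cut at about 15% in these data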
PP5 inh counter: PP5 phosphatase inhibition by PP1 hits, confirmation, counter-screen for PP1 inhibitor project, biochemical, fluorescence, triplicate; 1,900 tested, 4% active; inhibition, % at 6.7 µM; purified PP5c, OMFP fluorescence; shares compounds with PP1 inh;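 active = mean PP5 inhibition over triplicate wells above about 9.5% taken from the earlier PP1 screen, limit read from the data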
Each line names hits and unclear results; the compound was inactive in the other large screens (follow-up assays come after a bar, where shown). Hits are enriched below; roughly 1.9% of the tested compounds scored in any of these assays.

Cn1ccnc1/C(=N\NC(=O)c1ccccc1)c1cccc([N+](=O)[O-])c1	none
COc1cnc(-c2ccccn2)nc1Sc1ccc(C)cc1	PP1 inh 47.5 | PP1 confirm 50.6 | PP5 inh counter inactive
CCOC(=O)c1ccc(NS(=O)(=O)CC)cc1	none
COc1ccc2c(c1)C=C([C@@H]1C[C@H]3CN(c4ccccc4)C(=O)[C@]34CCCN14)CO2	none
N#CCC(=O)N/N=C/c1ccc(N2N=C(c3ccccc3)CC2c2ccccc2)cc1 (stereo not given)	PP1 inh 25 | PP1 confirm 17 | PP5 inh counter inactive
COc1cnc(-c2ccccn2)nc1Oc1ccc(F)cc1F	PP1 inh 21 | PP1 confirm 23 | PP5 inh counter inactive
COc1ccc2[nH]c(=O)c(CN(Cc3cccs3)S(=O)(=O)c3c(C)ccc4nsnc34)cc2c1	PP5 primary 9.8 | PP5 inh confirm inactive | PP1 counter 3x inactive
COc1ccc(NC(=O)CSCC(=O)Nc2nnc(C)s2)cc1	none (no result: NS3 helicase inh, DNA FID counter)
Cc1ccc(NC(=O)CN(C)C(=O)c2cccnc2Nc2cccc(C(F)(F)F)c2)cc1	PP5 primary 11 | PP5 inh confirm inactive | PP1 counter 3x inactive
CC(=O)c1ccc(S(=O)(=O)N2CCC3(CC2)CC(=O)c2ccccc2O3)cc1	none (no result: NS3 helicase inh, DNA FID counter)
Cc1cccnc1NC(=O)c1csnn1	none
O=C(Nc1nnc(CCN2CCCCC2)s1)c1ccccc1Cl	none
CCOc1ccc(NC(=O)c2ccc(NC(=O)c3ccc(CN4CCOCC4)cc3)cc2)cc1	PP1 inh 21.6 | PP1 confirm 40.8 | PP5 inh counter inactive
Cc1cccc(OCCN2C(=O)c3ccccc3C2=O)c1	none
CCOc1ncccc1C(=O)N(C)CC(=O)Nc1ccc(C)cc1	none
Nc1ccc(O)cc1	PP5 primary 11 (no result: NS3 helicase inh, DNA FID counter) | PP5 inh confirm inactive | PP1 counter 3x inactive
COc1cnc(-c2ccccc2)nc1Oc1cccc(C)c1C	none
CC1CN(S(=O)(=O)c2cccc(C(=O)OC(C)C(=O)NC3CCCCC3C)c2)CC(C)O1 (stereo not given)	none
Cc1ccc2nc(-c3ccncc3)c(Nc3ccccc3)n2c1	none
O=C(Nc1nnc(-c2ccc(Cl)cc2)o1)c1nc2ccccc2s1	PP1 inh 22.1 | PP1 confirm 26.2 | PP5 inh counter inactive
COc1ccccc1NC(=O)C1C2C=CC(O2)C1C(=O)O (stereo not given)	PP5 primary 15 | PP5 inh confirm inactive | PP1 counter 3x inactive
